From article PMC4969713 (Journal of Alzheimer's Disease, 2016)
“Also recorded” adds a separate entry of the source. Counter-ions that a name gives are not always drawn.

Key:
5-HT2A receptor = 5-HT2A receptor (Homo sapiens, UniProt P28223); assay: Radioligand binding competition, 5-HT2A
5-HT2C receptor = target: T1, 5-HT2C receptor (Homo sapiens, UniProt P28335); assay: Radioligand binding competition, 5-HT2C; details: Ki
T1 sequence (P28335 33-458): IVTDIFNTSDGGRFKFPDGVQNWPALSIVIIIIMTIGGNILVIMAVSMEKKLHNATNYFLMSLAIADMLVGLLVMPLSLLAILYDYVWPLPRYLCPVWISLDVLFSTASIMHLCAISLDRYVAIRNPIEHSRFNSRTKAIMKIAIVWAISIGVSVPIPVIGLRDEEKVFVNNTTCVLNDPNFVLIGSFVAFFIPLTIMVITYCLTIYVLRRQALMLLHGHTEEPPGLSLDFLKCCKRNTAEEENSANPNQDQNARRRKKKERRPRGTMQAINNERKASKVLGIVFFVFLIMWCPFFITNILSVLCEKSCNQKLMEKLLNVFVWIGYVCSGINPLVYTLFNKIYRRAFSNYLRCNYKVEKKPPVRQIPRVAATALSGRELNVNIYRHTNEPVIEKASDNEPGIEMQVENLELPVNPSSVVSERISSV

histamine H3 receptor = histamine H3 receptor (Homo sapiens, UniProt Q9Y5N1); assay: Radioligand binding competition, histamine H3
Adrenergic α2B = Adrenergic α2B (Homo sapiens, UniProt P18089); assay: Radioligand competition, adrenergic α2B; type: binding
Adrenergic α2A = Adrenergic α2A (Homo sapiens, UniProt P08913); assay: Radioligand competition, adrenergic α2A; type: binding; details: Ki
Solubility in water = type: physicochemical; details: pH 7.4
CYP2C9 = CYP2C9 (Homo sapiens, UniProt P11712); assay: Metabolism by recombinant CYP2C9; type: in vitro ADME
CYP3A4 = CYP3A4 (Homo sapiens, UniProt P08684); assay: Metabolism by recombinant CYP3A4; type: in vitro ADME
[1] = Metabolism in rat liver S9 fraction; type: in vitro ADME; details: for half-life at 1 µM / half-life at 2 µM: rat, liver S9 fraction
Pharmacokinetics in dogs = type: in vivo, dogs (Beagle); details: for Cmax / Tmax / half-life / AUC: Beagle, dog, blood
BALB/c mice [2] = assay: Open Field test; type: in vivo; details: IP; Lorazepam 0.05 mg/kg, AVN-101 0.2 mg/kg
Outline: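 Male BALB/c mice received lorazepam 30 min or test compound 5 min before testing; controls received saline, with at least 8 per group. Time in the central zone was recorded during a 10-min exploration. Comparison with the control group used ANOVA with Fisher LSD.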

BALB/c mice [3] = assay: Porsolt forced swim test; type: in vivo; details: AVN-101 0.05 mg/kg IP once daily for 4 days
male BALB/c mice = assay: Passive avoidance, scopolamine-induced amnesia, mice; type: in vivo
BALB/c mice [4] = assay: Passive avoidance, MK-801-induced amnesia, mice; type: in vivo
BALB/c mice [5] = assay: Morris water maze, scopolamine-induced amnesia; type: in vivo; details: IP; AVN-101 0.2 mg/kg; Tacrine 3 mg/kg; donepezil 1 mg/kg; scopolamine 1.5 mg/kg
Outline: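 Scopolamine-induced amnesia model in male BALB/c mice. Read-out was time spent in the quadrant where the escape platform had been during the two preceding training days, reported as mean ± SE.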

male SHK mice = assay: Apomorphine-induced disruption of pre-pulse inhibition; type: in vivo; details: IP
Outline: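 Male SHK mice received apomorphine as the pro-psychotic agent to disrupt pre-pulse inhibition. Groups: untreated control, apomorphine alone, haloperidol 1 mg/kg as positive control, and test compound at several doses. Groups were compared with the apomorphine-only group by Student test.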

Wistar rats = assay: 180 days toxicity, rats; type: in vivo
[6] = tested on: outbreed male and female rats; assay: Reproductive toxicology in rats; type: in vivo
Outline: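 Outbred male and female rats weighing 220–250 g received test compound in 0.9% physiological solution intragastrically at 1.0 or 25.0 mg/kg. Assessments covered embryotoxicity, offspring development, mating and fertilization capability, and reproductive function.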

healthy volunteers = assay: Phase I tolerability, healthy volunteers; type: in vivo, human
Outline: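 Healthy volunteers received single oral doses. Venous blood was drawn through an IV catheter before dosing and at several time points after. Urine was collected before dosing and at 4 h and 24 h after. Systolic and diastolic pressure and heart rate were monitored.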

[7] = Phase I pharmacokinetics, single PO dose; type: in vivo, human; details: human, blood, po
[8] = Dialysis of diluted rat plasma against rat brain homogenate; type: in vitro ADME; details: 1μM AVN-101 in 20% plasma vs brain homogenate
Outline: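 A 48-well semi-permeable-membrane dialysis plate was used. Donor chamber held 20% rat plasma diluted in PBS with 1 μM test compound; acceptor chamber held rat brain homogenate. Both chambers were sampled at several time points, and samples were matrix-equilibrated by cross-adding the opposite matrix. Membrane-permeability controls used 20% plasma in both chambers or PBS in both chambers.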

Chain of histamine H3 receptor (Q9Y5N1 whole entry, species assumed): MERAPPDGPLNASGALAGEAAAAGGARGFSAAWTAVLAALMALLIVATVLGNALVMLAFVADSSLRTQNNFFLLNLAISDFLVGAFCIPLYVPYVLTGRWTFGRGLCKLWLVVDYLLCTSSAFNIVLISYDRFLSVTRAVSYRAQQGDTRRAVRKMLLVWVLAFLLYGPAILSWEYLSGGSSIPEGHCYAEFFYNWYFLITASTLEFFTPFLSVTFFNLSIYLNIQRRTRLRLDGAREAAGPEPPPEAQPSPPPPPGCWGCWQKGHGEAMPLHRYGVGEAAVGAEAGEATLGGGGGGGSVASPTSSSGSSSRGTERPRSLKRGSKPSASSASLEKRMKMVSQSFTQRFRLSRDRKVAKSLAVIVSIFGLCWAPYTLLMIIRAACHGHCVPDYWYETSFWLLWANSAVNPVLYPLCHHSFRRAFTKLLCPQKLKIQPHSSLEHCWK
Chain of Adrenergic α2B (P18089 whole entry): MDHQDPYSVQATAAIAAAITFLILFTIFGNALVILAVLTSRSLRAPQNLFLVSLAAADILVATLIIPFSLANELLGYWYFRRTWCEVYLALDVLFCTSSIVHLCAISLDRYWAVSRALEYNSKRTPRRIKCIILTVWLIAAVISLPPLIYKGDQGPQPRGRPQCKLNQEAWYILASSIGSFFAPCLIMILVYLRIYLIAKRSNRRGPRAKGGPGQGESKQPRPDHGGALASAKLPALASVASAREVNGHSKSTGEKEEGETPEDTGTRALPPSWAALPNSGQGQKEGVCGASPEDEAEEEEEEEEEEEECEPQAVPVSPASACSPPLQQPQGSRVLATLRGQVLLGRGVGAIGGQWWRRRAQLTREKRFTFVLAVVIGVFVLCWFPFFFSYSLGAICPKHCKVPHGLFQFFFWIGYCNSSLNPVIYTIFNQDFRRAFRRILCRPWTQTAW
Chain of CYP2C9 (P11712 whole entry): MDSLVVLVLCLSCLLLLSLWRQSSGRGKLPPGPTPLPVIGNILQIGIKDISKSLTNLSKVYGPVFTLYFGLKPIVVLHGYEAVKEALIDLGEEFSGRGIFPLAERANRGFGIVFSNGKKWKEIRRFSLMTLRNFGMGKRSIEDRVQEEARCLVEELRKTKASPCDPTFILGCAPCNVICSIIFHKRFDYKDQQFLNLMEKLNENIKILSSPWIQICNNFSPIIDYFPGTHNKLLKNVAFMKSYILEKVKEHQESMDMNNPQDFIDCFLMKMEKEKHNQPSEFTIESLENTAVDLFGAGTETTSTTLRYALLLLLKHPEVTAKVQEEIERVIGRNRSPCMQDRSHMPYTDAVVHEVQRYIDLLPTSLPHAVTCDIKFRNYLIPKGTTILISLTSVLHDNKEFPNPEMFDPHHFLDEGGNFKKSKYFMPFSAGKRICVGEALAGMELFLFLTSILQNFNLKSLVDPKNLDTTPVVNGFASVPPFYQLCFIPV
Chain of Adrenergic α2A (P08913 whole entry): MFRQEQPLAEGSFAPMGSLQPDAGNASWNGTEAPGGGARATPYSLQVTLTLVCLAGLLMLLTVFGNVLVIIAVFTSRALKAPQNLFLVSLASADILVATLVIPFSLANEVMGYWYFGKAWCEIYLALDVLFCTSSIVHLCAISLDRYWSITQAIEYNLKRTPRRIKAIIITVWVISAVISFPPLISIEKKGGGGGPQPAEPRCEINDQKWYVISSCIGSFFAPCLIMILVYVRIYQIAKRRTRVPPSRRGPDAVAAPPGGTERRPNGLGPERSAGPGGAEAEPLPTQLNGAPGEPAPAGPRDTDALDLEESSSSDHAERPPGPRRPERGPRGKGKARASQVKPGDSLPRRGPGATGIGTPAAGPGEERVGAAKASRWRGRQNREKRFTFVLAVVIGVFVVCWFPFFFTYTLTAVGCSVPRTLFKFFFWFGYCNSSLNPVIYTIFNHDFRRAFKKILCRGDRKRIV
Chain of 5-HT2A receptor (P28223 whole entry): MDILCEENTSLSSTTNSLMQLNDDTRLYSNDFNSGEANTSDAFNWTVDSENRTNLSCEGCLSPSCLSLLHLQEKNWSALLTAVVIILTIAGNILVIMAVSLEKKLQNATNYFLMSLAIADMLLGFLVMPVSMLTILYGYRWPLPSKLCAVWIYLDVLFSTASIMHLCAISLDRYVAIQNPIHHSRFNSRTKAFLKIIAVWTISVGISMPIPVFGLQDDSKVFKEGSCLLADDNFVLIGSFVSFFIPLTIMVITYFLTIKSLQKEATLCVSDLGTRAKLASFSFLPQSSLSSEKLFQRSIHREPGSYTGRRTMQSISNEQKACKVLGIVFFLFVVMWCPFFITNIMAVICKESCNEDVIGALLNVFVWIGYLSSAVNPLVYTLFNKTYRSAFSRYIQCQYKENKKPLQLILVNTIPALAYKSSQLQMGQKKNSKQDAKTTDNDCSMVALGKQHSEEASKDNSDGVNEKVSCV
Chain of CYP3A4 (P08684 whole entry): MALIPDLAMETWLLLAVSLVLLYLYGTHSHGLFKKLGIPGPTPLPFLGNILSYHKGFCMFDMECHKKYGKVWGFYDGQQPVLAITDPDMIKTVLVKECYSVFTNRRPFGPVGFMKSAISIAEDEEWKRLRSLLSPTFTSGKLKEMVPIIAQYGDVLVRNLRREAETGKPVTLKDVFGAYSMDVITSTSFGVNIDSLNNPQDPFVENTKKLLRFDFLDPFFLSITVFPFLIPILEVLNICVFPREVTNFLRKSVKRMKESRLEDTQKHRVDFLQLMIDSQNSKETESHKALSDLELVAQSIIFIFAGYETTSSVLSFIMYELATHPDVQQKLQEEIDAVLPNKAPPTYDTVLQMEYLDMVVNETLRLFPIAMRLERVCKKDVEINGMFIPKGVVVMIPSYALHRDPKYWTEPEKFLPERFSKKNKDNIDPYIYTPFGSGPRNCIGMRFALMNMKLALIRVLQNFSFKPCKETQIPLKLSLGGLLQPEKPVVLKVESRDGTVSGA

Compound: Cc1ccc2c(c1)c1c(n2CCc2ccccc2)CCN(C)C1 [AVN-101, 2,8-dimethyl-5-penethyl-2,3,4,5-tetra-hydro-1h-pyrido[[4,3-B]]indole hydrochloride]
- Ki (5-HT2A receptor): 1.2 to 2 nM
- Ki (5-HT2C receptor): 1.2 to 2 nM
- binding (histamine H3 receptor): totally inactive; also recorded: does not bind
- Ki (Adrenergic α2B): 0.41 to 3.6 nM
- Ki (Adrenergic α2A): 0.41 to 3.6 nM
- solubility (Solubility in water): 194 mg/mL
- remaining at 0.5 h, 2 µM (CYP2C9): 110%
- remaining at 0.5 h, 2 µM (CYP3A4): 2%
- metabolism with UDPGA only ([1]; phase 2 co-factor UDPGA only): no metabolism
- half-life at 1 µM ([1]; T1/2, +NADPH+UDPGA): 0.96 min
- half-life at 2 µM ([1]; T1/2, +NADPH+UDPGA): 2.34 min
- half-life at 1 µM ([1]; T1/2, +NADPH): 1.22 min
- half-life at 2 µM ([1]; T1/2, +NADPH): 2.36 min
- Fabs (Pharmacokinetics in dogs; AVN-101 PO 10 mg/kg vs IV 2 mg/kg): 4.6%
- Cmax (Pharmacokinetics in dogs; iv, 1 mg/kg): 13.7 ng/mL
- Tmax (Pharmacokinetics in dogs; iv, 1 mg/kg): 0.0167 h
- half-life (Pharmacokinetics in dogs; iv, 1 mg/kg): 0.348 h
- AUC (Pharmacokinetics in dogs; iv, 2 mg/kg): 498 ng·h/mL
- Cmax (Pharmacokinetics in dogs; iv, 2 mg/kg): 3740 ng/mL
- Tmax (Pharmacokinetics in dogs; iv, 2 mg/kg): 0.0167 h
- half-life (Pharmacokinetics in dogs; iv, 2 mg/kg): 0.497 h
- AUC (Pharmacokinetics in dogs; po, 5 mg/kg): 31.6 ng·h/mL
- Cmax (Pharmacokinetics in dogs; po, 5 mg/kg): 9.1 ng/mL
- Tmax (Pharmacokinetics in dogs; po, 5 mg/kg): 4 h
- AUC (Pharmacokinetics in dogs; po, 10 mg/kg): 114 ng·h/mL
- Cmax (Pharmacokinetics in dogs; po, 10 mg/kg): 23 ng/mL
- Tmax (Pharmacokinetics in dogs; po, 10 mg/kg): 1 h
- half-life (Pharmacokinetics in dogs; po, 10 mg/kg): 6.1 h
- time spent in the central area (BALB/c mice [2]): significant anxiolytic effect
- decrease in immobility time (BALB/c mice [3]): comparable to that observed with either Fluoxetine or Desipramine
- reversal of scopolamine-induced amnesia vs comparators (male BALB/c mice; AVN-101 5 mg/kg IP): equal to or more effective than either memantine or tacrine
- lowest dose with preventative effect on scopolamine-induced amnesic parameters (male BALB/c mice; IP, scopolamine 0.3 mg/kg): 0.02 mg/kg
- anti-amnesic dose (male BALB/c mice; scopolamine model): 0.05 mg/kg
- effect on MK-801-induced amnesia (BALB/c mice [4]; IP): dose-dependently prevented
- anti-amnesic dose (BALB/c mice [4]; MK-801 model): 0.5 mg/kg
- effect on scopolamine-induced amnesia (time in platform quadrant) (BALB/c mice [5]): effectively reversed
- optimal dose in restoration of PPI (male SHK mice): 0.1 to 0.5 mg/kg
- effect on apomorphine-induced disruption of PPI (male SHK mice; apomorphine 20 mg/kg, Haloperidol 1 mg/kg): effective in reversing
- toxic effects (Wistar rats; 5 mg/kg PO daily): severe hepatotoxic and moderate cardiotoxic effects
- toxic effects (Wistar rats; 0.25 and 0.5 mg/kg PO daily): substantially less noticeable
- reproductive function, male rats ([6]; 1.0 and 25.0 mg/kg intragastrically daily for 48 days): no reproductive function alteration
- effect in female rats dosed prior to pairing ([6]; daily for 15 days prior to pairing): reduction in the body mass increase of the pregnant rats and their posterity
- embryotoxic / teratogenic effect ([6]; doses up to 25.0 mg/kg, male or female): neither embryotoxic nor teratogenic effect
- sleepiness (healthy volunteers; 20 mg, 8 volunteers per group): 3 volunteers
- adverse effects (healthy volunteers; 20 mg, first half of the day): some adverse effects were detected in five volunteers
- blood pressure, one person (healthy volunteers; 20 mg, 141/88 before to 157/87 (2 h–4 h) and 155/77 (6 h–7.5 h)): transient increase in systolic pressure
- QT interval in ECG (healthy volunteers; 2, 4, 10, 20 mg single PO dose): No QT interval prolongation
- biochemical and clinical parameters of blood and urine (healthy volunteers; all dose groups): in a normal range
- tolerability (healthy volunteers; orally, doses of up to 20 mg daily): well tolerated
- AUC ([7]; 2 mg): 0.0946 ± 0.0268 ng·h/mL
- Cmax ([7]; 2 mg): 0.00579 ± 0.0029 ng/mL
- half-life ([7]; 2 mg): 14.1 ± 10.2 h
- AUC ([7]; 4 mg): 0.211 ± 0.0862 ng·h/mL
- half-life ([7]; 4 mg): 8.15 ± 2.23 h
- AUC ([7]; 10 mg): 0.462 ± 0.207 ng·h/mL
- Cmax ([7]; 10 mg): 0.0537 ± 0.0318 ng/mL
- half-life ([7]; 10 mg): 10.2 ± 2.55 h
- AUC ([7]; 20 mg): 0.843 ± 0.333 ng·h/mL
- Cmax ([7]; 20 mg): 0.0841 ± 0.0462 ng/mL
- half-life ([7]; 20 mg): 8.18 ± 2.09 h
- Tmax ([7]; male): ~1 h
- half-life ([7]; male): 8 to 14 h
- concentration in brain-containing chamber vs plasma chamber [8]: never exceeds that of the plasma chamber
